These results are taken from publication PMC12966599 (Journal of Pharmaceutical Analysis, 2025).

The IC50 is the concentration needed to halve the response being measured.

One series has as its system SHP2. The conditions noted are these: read-out: IC50 against SHP2; previous study; ref 22 (Liu et al.); cited from earlier work.
The next series has as its target PTPRA (RPTPα) (Homo sapiens, UniProt P18433). Put plainly: Phosphatase selectivity, PTPRA. The class given is biochemical.
The target of the next series is PTPN6 (SHP1) (Homo sapiens, UniProt P29350). As to the kind of experiment: Phosphatase selectivity, PTPN6. The class given is biochemical.
Chain of PTPN6 (SHP1) (P29350 1-597 isoform P29350-3): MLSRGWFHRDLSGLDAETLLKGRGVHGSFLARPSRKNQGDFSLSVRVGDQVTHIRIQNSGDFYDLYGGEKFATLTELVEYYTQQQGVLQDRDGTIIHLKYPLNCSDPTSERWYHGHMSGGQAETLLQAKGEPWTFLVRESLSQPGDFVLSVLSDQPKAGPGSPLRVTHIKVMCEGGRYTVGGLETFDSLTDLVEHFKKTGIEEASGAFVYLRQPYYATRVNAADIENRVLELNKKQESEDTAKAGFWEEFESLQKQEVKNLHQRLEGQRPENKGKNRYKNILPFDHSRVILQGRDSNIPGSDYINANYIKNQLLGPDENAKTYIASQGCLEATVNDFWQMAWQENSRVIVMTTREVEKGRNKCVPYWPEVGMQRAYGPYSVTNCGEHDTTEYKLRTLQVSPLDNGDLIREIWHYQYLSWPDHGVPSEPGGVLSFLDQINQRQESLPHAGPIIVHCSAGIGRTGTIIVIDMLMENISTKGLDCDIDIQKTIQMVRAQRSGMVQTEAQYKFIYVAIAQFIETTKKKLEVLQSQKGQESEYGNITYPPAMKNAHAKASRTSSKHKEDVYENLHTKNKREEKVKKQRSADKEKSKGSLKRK
Another series addresses T1, SHP2-PTP^Q510A (Homo sapiens, UniProt Q06124, Q510A).
T1 sequence (Q06124 237-529 Q510A): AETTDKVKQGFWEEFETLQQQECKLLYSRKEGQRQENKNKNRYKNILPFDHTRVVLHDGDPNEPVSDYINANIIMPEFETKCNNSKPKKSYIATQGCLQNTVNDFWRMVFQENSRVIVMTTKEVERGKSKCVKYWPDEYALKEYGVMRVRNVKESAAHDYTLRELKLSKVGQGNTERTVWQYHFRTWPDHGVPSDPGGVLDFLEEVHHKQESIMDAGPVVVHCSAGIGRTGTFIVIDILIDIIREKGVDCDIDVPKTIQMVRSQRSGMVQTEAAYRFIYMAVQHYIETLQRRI
Put plainly: BLI assay, SHP2-PTP^Q510A. The class given is binding.

A further series has as its target T2, SHP2^D61V (Homo sapiens, UniProt Q06124, D61V).
T2 sequence (Q06124 1-525 D61V): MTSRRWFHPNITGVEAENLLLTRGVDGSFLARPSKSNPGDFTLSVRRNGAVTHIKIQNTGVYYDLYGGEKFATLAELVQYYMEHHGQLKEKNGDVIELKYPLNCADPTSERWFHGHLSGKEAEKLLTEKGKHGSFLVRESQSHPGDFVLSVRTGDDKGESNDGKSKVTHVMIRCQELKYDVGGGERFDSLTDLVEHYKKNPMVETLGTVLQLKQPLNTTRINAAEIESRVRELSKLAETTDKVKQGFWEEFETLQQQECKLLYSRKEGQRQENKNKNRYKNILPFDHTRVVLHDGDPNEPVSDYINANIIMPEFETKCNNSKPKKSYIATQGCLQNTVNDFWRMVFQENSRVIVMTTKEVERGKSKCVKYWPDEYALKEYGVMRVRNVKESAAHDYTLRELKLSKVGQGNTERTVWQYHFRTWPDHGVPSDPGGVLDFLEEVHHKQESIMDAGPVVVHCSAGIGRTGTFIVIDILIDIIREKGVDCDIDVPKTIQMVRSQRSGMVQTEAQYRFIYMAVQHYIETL
Put plainly: Inhibition of oncogenic mutant SHP2^D61V. The class given is biochemical.

The target in another series is T3, PTPN1 (PTP1B) (Homo sapiens, UniProt P18031).
T3 sequence (P18031 1-321): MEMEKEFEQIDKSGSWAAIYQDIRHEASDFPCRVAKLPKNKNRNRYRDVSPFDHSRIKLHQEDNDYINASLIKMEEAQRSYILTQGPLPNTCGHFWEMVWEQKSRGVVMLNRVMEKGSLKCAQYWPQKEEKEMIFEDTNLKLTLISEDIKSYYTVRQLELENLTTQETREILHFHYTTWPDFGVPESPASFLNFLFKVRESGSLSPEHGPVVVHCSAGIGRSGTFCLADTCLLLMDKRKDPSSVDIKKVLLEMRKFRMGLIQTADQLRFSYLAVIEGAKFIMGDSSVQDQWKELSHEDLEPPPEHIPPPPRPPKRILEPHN
Put plainly: Phosphatase selectivity, PTPN1. The class given is biochemical.

For the next series, the system named is H1975 xenograft. As to the kind of experiment: NCI-H1975 xenograft model. The class given is in vivo, BALB/c nude mice. The method, boiled down:
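Female BALB/c nude mice, five weeks old, received a subcutaneous H1975 suspension (5 × 10^6/mL) in the right flank. At a mean tumor volume of 50–100 mm3 they were randomised into three groups. Compound in 0.5% CMC-Na was given intragastrically at 20 mg/kg/day; controls received vehicle. Body weight and tumor volume were recorded every two days. Tumor sections were stained for Ki-67, and tumor lysates were immunoblotted for p-ERK. Data are mean ± SD with two-sided t-test.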

Another series addresses T4, SHP2-PTP^R465A (Homo sapiens, UniProt Q06124, R465A).
T4 sequence (Q06124 237-529 R465A): T1 sequence (Q06124 237-529 Q510A) with R229A, A274Q
Put plainly: BLI assay, SHP2-PTP^R465A. The class given is binding.

The next series deals with T5, SHP2-PTP (Homo sapiens, UniProt Q06124).
T5 sequence (Q06124 237-529): T1 sequence (Q06124 237-529 Q510A) with A274Q
Put plainly: SHP2-PTP inhibition assay. The class given is biochemical. The note with it: for IC50: IC50 (SHP2-PTP), DiFMUP substrate.

The next series has as its target T6, LMWPTP (ACP1) (Homo sapiens, UniProt P24666).
T6 sequence (P24666 1-158): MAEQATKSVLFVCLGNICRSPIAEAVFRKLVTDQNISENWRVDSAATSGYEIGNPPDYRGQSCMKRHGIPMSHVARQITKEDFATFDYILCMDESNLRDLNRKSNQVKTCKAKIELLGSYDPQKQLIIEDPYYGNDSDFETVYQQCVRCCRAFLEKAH
As to the kind of experiment: Phosphatase selectivity, LMWPTP. The class given is biochemical.

Series [1] deals with SHP2 knockdown H1975 cells. As to the kind of experiment: Cell proliferation in SHP2 knockdown cells. The class given is cell-based. The note with it: SHP2 siRNA treated H1975 cells versus H1975.
The target of another series is T7, SHP2-FL (Homo sapiens, UniProt Q06124).
T7 sequence (Q06124 1-525): T2 sequence (Q06124 1-525 D61V) with V61D
As to the kind of experiment: SHP2-FL inhibition assay. The class given is biochemical.

Series [2] deals with NCI-H1975 cells. Put plainly: Cell proliferation assay. The class given is cell-based. The conditions noted are these: CCK-8, day 3. The method in brief:
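About 1.5 × 10^3 H1975 cells per well, in RPMI-1640 with 10% FBS, were treated with compound at 0–50 μM. On day 3 CCK-8 reagent was added and optical density read. Untreated wells served for background correction.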

The subject of series [3] is NCI-H1975 cells. Put plainly: Colony formation assay. The class given is cell-based. The conditions noted are these: measured 10 days after compound treatment. The method in brief: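 About 10^3 H1975 cells per well in RPMI-1640 with 10% FBS were allowed to adhere overnight and treated the next day. Medium and compound were renewed every 3–4 days. When untreated wells reached confluence, colonies were fixed with formaldehyde, stained with 0.2% crystal violet and scanned.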

Another series addresses T8, SHP2^E76K (Homo sapiens, UniProt Q06124, E76K).
T8 sequence (Q06124 1-525 E76K): T2 sequence (Q06124 1-525 D61V) with V61D, E76K
As to the kind of experiment: Inhibition of oncogenic mutant SHP2^E76K. The class given is biochemical.

The subject of another series is p-ERK in H1975 cells. As to the kind of experiment: ERK phosphorylation in cells. The class given is cell-based. The note with it: 10 μM. The method, boiled down:
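H1975 cells, grown in RPMI-1640 with 10% FBS, were exposed to 10 μM compound and lysed in RIPA buffer with phosphatase and protease inhibitors. Proteins were separated and transferred. Blots were probed overnight at 4 °C with antibodies to p-ERK1/2, total ERK and β-actin diluted in 5% BSA, then developed by enhanced chemiluminescence.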

For a further series, the target named is T9, PTPN12 (PTP-PEST) (Homo sapiens, UniProt Q05209).
T9 sequence (Q05209 1-305): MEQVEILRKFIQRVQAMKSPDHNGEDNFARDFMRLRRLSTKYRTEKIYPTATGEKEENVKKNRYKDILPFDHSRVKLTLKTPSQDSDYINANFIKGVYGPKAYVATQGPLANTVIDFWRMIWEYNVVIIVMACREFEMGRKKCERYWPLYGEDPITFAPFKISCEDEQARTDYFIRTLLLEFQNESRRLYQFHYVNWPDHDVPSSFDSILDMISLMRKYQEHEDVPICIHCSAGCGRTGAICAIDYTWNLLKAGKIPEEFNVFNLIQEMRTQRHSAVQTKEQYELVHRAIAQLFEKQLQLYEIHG
Put plainly: Phosphatase selectivity, PTPN12. The class given is biochemical.

A further series addresses T10, SHP2^T253M (Homo sapiens, UniProt Q06124, T253M).
T10 sequence (Q06124 1-525 T253M): T2 sequence (Q06124 1-525 D61V) with V61D, T253M
Put plainly: Inhibition of tunnel-site mutant SHP2^T253M. The class given is biochemical.

Setting [4] is: 20 mg/kg/day oral, versus vehicle.

Changes are numbered by the printed parent chain. “Also recorded” adds a separate entry of the source. Where only a bound is given, the exact number is not on record here.

Chain of PTPRA (RPTPα) (P18433 183-802): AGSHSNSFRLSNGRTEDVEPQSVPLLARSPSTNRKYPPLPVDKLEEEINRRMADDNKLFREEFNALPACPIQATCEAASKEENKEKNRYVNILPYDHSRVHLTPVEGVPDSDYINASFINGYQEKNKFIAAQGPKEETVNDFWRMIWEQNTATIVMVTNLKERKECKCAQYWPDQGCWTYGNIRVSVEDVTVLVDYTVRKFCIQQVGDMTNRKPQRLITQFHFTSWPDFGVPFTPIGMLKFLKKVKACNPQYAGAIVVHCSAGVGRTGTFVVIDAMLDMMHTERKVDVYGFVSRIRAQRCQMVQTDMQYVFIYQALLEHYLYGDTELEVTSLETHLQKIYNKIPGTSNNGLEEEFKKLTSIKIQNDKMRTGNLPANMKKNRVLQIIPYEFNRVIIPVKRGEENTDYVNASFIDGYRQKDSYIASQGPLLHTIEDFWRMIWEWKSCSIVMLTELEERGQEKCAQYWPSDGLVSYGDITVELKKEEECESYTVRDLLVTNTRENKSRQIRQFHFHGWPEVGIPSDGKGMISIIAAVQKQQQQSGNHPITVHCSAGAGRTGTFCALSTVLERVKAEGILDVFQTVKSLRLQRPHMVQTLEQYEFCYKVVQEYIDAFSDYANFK

With `C[C@H]1COC2=C1C(=O)C(=O)c1c2ccc2c1CCCC2(C)C` [Cryptotanshinone], in the series on SHP2, the 50% inhibitory concentration (IC50) was 22.5 µM.

Consider `Cc1cccc2c3c(ccc12)C1=C(C(=O)C3=O)[C@@H](C)CO1` [DHT, dihydrotanshinone I], for which the 50% inhibitory concentration (IC50) was 50.4 ± 5.3 µM against PTPRA (RPTPα); 2.5 ± 0.3 µM on PTPN6 (SHP1); 1.34 ± 0.36 µM against SHP2^D61V; 9.3 ± 0.94 µM against PTPN1 (PTP1B); 1.06 ± 0.21 µM against SHP2-PTP; above 100 µM against LMWPTP (ACP1). In addition, the IC50 was 1.61 ± 0.26 µM against SHP2^E76K and 32.1 ± 3.8 µM against PTPN12 (PTP-PEST). Also, on SHP2-PTP^Q510A, the “direct interaction with SHP2-PTP^Q510A (BLI)” value is given as “significantly abolished the direct interaction”. The body weight change result in the series with H1975 xenograft (20 mg/kg/day oral, full treatment course) is recorded as “No body weight loss”. Moreover, the “Ki-67 staining in tumor tissue” value in the series with H1975 xenograft (setting [4]) is “reduced Ki-67 staining positive areas”. In addition, in the series on H1975 xenograft (setting [4]), the “MAPK phosphorylation in tumor tissue” value is recorded as “marked decrease”. Moreover, in the series on H1975 xenograft (oral gavage 20 mg/kg daily, 20-day treatment, versus vehicle, 20 mg/kg), the “tumor growth in NCI-H1975 xenograft” value is listed as “significant tumor growth suppression; also recorded: modest anti-tumor effect”. Further, the “direct interaction with SHP2-PTP^R465A (BLI)” value on SHP2-PTP^R465A is “significantly abolished the direct interaction”. The “fold higher inhibitory potency against SHP2 than cryptotanshinone” value at SHP2-PTP (DiFMUP screening, versus cryptotanshinone) is recorded as 4.7 fold. For the same compound, the “fold lower SHP2-PTP IC50 than tanshinone IIA” value on SHP2-PTP (versus tanshinone IIA) was determined as 13 fold. Moreover, the “sensitivity of SHP2-depleted H1975 cells (anti-proliferation)” value in series [1] is on record as “significantly lower sensitivity”. The “SHP2-FL inhibitory activity (in words)” value at SHP2-FL is given as “comparable inhibitory activity”. Besides, the “proliferation of NCI-H1975 cells” value in the series with NCI-H1975 cells [2] is listed as “significant suppression”. Besides, the “colony formation of NCI-H1975 cells” value with NCI-H1975 cells [3] is “significant suppression”. Also, the “ERK phosphorylation (Western blot)” value in the series with p-ERK in H1975 cells is “significant decrease”.

For the compound `C[C@@H]1OCC2(CCN(c3cnc(Sc4ccnc(N)c4Cl)c(N)n3)CC2)[C@@H]1N` [TNO155], the “effect of SHP2^T253M mutation on efficacy (in words)” value on SHP2^T253M is listed as “eliminated the efficacy”.

For the compound `Cc1coc2c1C(=O)C(=O)c1c-2ccc2c(C)cccc12` [Tanshinone I], the midpoint of inhibition against SHP2-PTP, the IC50, lay at 3.3 ± 1.2 µM.
